Results reported in ChEMBL document CHEMBL1154706, “Novel substituted and fused pyrrolizine derivatives: synthesis, anti-inflammatory and ulcerogenecity studies” (Eur J Med Chem, 2010).

tested on: Rattus norvegicus; experiment: Gastrointestinal toxicity in albino rat assessed ulcer index at 39.23 […], po; format: organism-based; conditions: in vivo
In short: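 Adult albino rats of both sexes (120–150 g), five per group, fasted 20 h before dosing. Compounds given orally as a suspension in 1% Tween; controls received vehicle. Dosed on three consecutive days with fasting/feeding cycles, then killed on day 4. Stomach opened along the greater curvature and rinsed with saline. Red spots counted and severity scored 0–4. Ulcer index derived from % incidence/10, mean ulcer number and mean severity.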

Row | Compound | UI
1 | CC(C(=O)Nc1c(C#N)c2n(c1C(=O)Nc1ccccc1)CCC2)c1cccc(C(=O)c2ccccc2)c1 (racemic) | 0
2 | Cc1ccc(NC(=O)c2c(NC(=O)C(C)c3ccc(CC(C)C)cc3)c(C#N)c3n2CCC3)cc1 (racemic) | 3.2
3 | O=C(O)/C=C\c1nc(=O)c2c3n(c(C(=O)Nc4ccc(Cl)cc4)c2[nH]1)CCC3 | 17.09
4 | CC(C)Cc1ccc(C(C)C(=O)Nc2c(C#N)c3n(c2C(=O)Nc2ccc(Cl)cc2)CCC3)cc1 (racemic) | 0
5 | O=C(O)/C=C\c1nc(=O)c2c3n(c(C(=O)Nc4ccccc4)c2[nH]1)CCC3 | 17.46
6 | O=C(O)CCc1nc(=O)c2c3n(c(C(=O)Nc4ccccc4)c2[nH]1)CCC3 | 16.66
7 | Cc1ccc(NC(=O)c2c3[nH]c(CCC(=O)O)nc(=O)c3c3n2CCC3)cc1 | 17.91
8 | CC(C)Cc1ccc(C(C)C(=O)Nc2c(C#N)c3n(c2C(=O)Nc2ccccc2)CCC3)cc1 (racemic) | 0
9 | CC(C(=O)Nc1c(C#N)c2n(c1C(=O)Nc1ccc(Cl)cc1)CCC2)c1cccc(C(=O)c2ccccc2)c1 (racemic) | 3.6
10 | O=C(O)CCc1nc(=O)c2c3n(c(C(=O)Nc4ccc(Cl)cc4)c2[nH]1)CCC3 | 15.66
11 | O=C(c1ccccc1)c1ccc2n1CCC2C(=O)O (stereo not drawn) [KETOROLAC] | 11.6
12 | Cc1ccc(NC(=O)c2c(NC(=O)C(C)c3cccc(C(=O)c4ccccc4)c3)c(C#N)c3n2CCC3)cc1 (racemic) | 3.6
13 | Cc1ccc(NC(=O)c2c3[nH]c(/C=C\C(=O)O)nc(=O)c3c3n2CCC3)cc1 | 18.3
